Results from ChEMBL document CHEMBL4393716, “5-Chlorobenzofuran-2-carboxamides: From allosteric CB1 modulators to potential apoptotic antitumor agents” (Eur J Med Chem, 2019).

Experiments:
[1] = test system: HT-29; assay: Antiproliferative activity against human HT-29 cells assessed as growth inhibition incubated for 48 hrs by MTT assay; type: functional; settings: HT-29, 48 h
Summary of the method: (§1)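 MTT viability assay run on four human cancer lines: A549 (lung), MCF-7 (breast), Panc-1 (pancreatic) and HT29 (colon). GI50 derived per cell line from the MTT readout, following a previously reported protocol.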

[2] = test system: MCF7; assay: Induction of apoptosis in human MCF7 cells assessed as activation of caspase-3 level incubated for 24 hrs by enzyme assay relative to control; type: functional
Summary of the method: (§2)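 MCF-7 breast cells (ATCC) were grown in RPMI 1640 with 10% FBS at 37 °C, then treated with compounds. Active caspase-3, -8 or -9 protein was quantified (pg/mL) and expressed as fold over untreated control cells.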

[3] = test system: A549; assay: Antiproliferative activity against human A549 cells assessed as growth inhibition incubated for 48 hrs by MTT assay; type: functional; settings: A549, 48 h; summary of the method: as §1
[4] = test system: PANC-1; assay: Antiproliferative activity against human PANC1 cells assessed as growth inhibition incubated for 48 hrs by MTT assay; type: functional; settings: PANC-1, 48 h; summary of the method: as §1
[5] = Cytotoxicity against human MCF10A cells assessed as reduction in cell viability at 50 uM incubated for 4 days by MTT assay; type: cell-based, MCF-10A
Summary of the method: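 Non-tumorigenic human mammary epithelial MCF-10A cells were exposed to compounds for 4 days. Viability was read by MTT reduction and expressed as percent viable cells.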

[6] = test system: MCF7; assay: Antiproliferative activity against human MCF7 cells assessed as growth inhibition incubated for 48 hrs by MTT assay; type: functional; settings: MCF7, 48 h; summary of the method: as §1
[7] = test system: MCF7; assay: Cell cycle arrest in human MCF7 cells assessed as accumulation in pre G phase incubated for 24 hrs by annexin-V FITC and propidium iodide staining based flow cytometry analysis (reference value: 1.93 %); type: functional
[8] = test system: MCF7; assay: Induction of apoptosis in human MCF7 cells assessed as activation of cytochrome C level incubated for 24 hrs by enzyme assay relative to control; type: functional
Summary of the method: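 MCF-7 cells (ATCC) were cultured in RPMI 1640 plus 10% fetal bovine serum at 37 °C and stimulated with compounds. Cytochrome C level was measured and reported as fold over untreated control.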

[9] = test system: MCF7; assay: Cell cycle arrest in human MCF7 cells assessed as accumulation in G0/G1 phase incubated for 24 hrs by annexin-V FITC and propidium iodide staining based flow cytometry analysis (reference value: 53.71 %); type: functional
[10] = test system: MCF7; assay: Cell cycle arrest in human MCF7 cells assessed as accumulation in S phase incubated for 24 hrs by annexin-V FITC and propidium iodide staining based flow cytometry analysis (reference value: 37.42 %); type: functional
[11] = test system: MCF7; assay: Induction of apoptosis in human MCF7 cells assessed as late apoptotic cells at 0 to 8 umol/L incubated for 24 hrs by annexin-V FITC and propidium iodide staining based flow cytometry analysis (reference value: 0.37%); type: functional
Summary of the method: (§3)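 MCF-7 cells were stained with annexin-V-FITC and propidium iodide and analysed by flow cytometry. Cells were classed as early apoptotic, late apoptotic or necrotic.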

[12] = test system: MCF7; assay: Induction of apoptosis in human MCF7 cells assessed as early apoptotic cells at 0 to 8 umol/L incubated for 24 hrs by annexin-V FITC and propidium iodide staining based flow cytometry analysis (reference value: 0.88 %); type: functional; summary of the method: as §3
[13] = test system: MCF7; assay: Induction of apoptosis in human MCF7 cells assessed as activation of caspase-8 level incubated for 24 hrs by enzyme assay relative to control; type: functional; summary of the method: as §2
[14] = test system: MCF7; assay: Induction of apoptosis in human MCF7 cells assessed as necrotic cells at 0 to 8 umol/L incubated for 24 hrs by annexin-V FITC and propidium iodide staining based flow cytometry analysis (reference value: 0.68 %); type: functional; summary of the method: as §3
[15] = test system: MCF7; assay: Cell cycle arrest in human MCF7 cells assessed as accumulation in G2/M phase incubated for 24 hrs by annexin-V FITC and propidium iodide staining based flow cytometry analysis (reference value: 8.87 %); type: functional
[16] = test system: MCF7; assay: Induction of apoptosis in human MCF7 cells assessed as activation of caspase-9 level incubated for 24 hrs by enzyme assay relative to control; type: functional; summary of the method: as §2
[17] = test system: MCF7; assay: Induction of apoptosis in human MCF7 cells assessed as decrease in Bcl2 level incubated for 24 hrs by RT-PCR relative to control; type: functional
[18] = test system: MCF7; assay: Induction of apoptosis in human MCF7 cells assessed as increase in Bax level incubated for 24 hrs by RT-PCR relative to control; type: functional

SMILES | GI50 [1] | GI50 [3] | GI50 [4] | GI50 [6] | fold change (FC) [2] | viability at 96 h, 50 µM [5] | Activity [7] | fold change (FC) [8] | Activity [9] | Activity [10] | Activity [11] | Activity [12] | fold change (FC) [13] | Activity [14] | Activity [15] | fold change (FC) [16] | fold change (FC) [17] | fold change (FC) [18]
Cc1c(C(=O)N2CCC(Cc3ccccc3)CC2)oc2ccc(Cl)cc12 | 16.9 µM | 15.4 µM | 18.6 µM | 16.4 µM | – | 96% | – | – | – | – | – | – | – | – | – | – | – | –
CCc1c(C(=O)N2CCN(c3ccccc3)CC2)oc2ccc(Cl)cc12 | 13.8 µM | 14.7 µM | 13.8 µM | 13.6 µM | – | 82% | – | – | – | – | – | – | – | – | – | – | – | –
Cc1c(C(=O)N2CCN(c3ccccc3)CC2)oc2ccc(Cl)cc12 | 34.7 µM | 29.5 µM | 36 µM | 35.4 µM | – | 92% | – | – | – | – | – | – | – | – | – | – | – | –
Cc1c(C(=O)NCCc2ccc(N(C)C)cc2)oc2ccc(Cl)cc12 | 6.9 µM | 6.9 µM | 6.6 µM | 6.8 µM | – | 90% | – | – | – | – | – | – | – | – | – | – | – | –
CCc1c(C(=O)N2CCC(Cc3ccccc3)CC2)oc2ccc(Cl)cc12 | 27.8 µM | 27.9 µM | 33.7 µM | 26.5 µM | – | 90% | – | – | – | – | – | – | – | – | – | – | – | –
Cc1c(C(=O)NCCc2ccccc2)oc2ccc(Cl)cc12 | 12.2 µM | 11.4 µM | 12.5 µM | 12.9 µM | – | 87% | – | – | – | – | – | – | – | – | – | – | – | –
CCc1c(C(=O)NCCc2ccccc2)oc2ccc(Cl)cc12 | 7.7 µM | 6 µM | 8.3 µM | 7.5 µM | – | 89% | – | – | – | – | – | – | – | – | – | – | – | –

Stronger by GI50 [1], values ahead:

GI50 [1] | GI50 [3] | GI50 [4] | GI50 [6] | SMILES | fold change (FC) [2] | viability at 96 h, 50 µM [5] | Activity [7] | fold change (FC) [8] | Activity [9] | Activity [10] | Activity [11] | Activity [12] | fold change (FC) [13] | Activity [14] | Activity [15] | fold change (FC) [16] | fold change (FC) [17] | fold change (FC) [18]
6.5 µM | 4.8 µM | 5.5 µM | 4.7 µM | CCc1c(C(=O)NCCc2ccc(N(C)C)cc2)oc2ccc(Cl)cc12 | 3.87 | 85% | – | – | – | – | – | – | – | – | – | – | – | –
4.9 µM | 5.2 µM | 4.8 µM | 4.9 µM | Cc1c(C(=O)NCCc2ccc(N3CCCC3)cc2)oc2ccc(Cl)cc12 | – | 89% | – | – | – | – | – | – | – | – | – | – | – | –
4.9 µM | 4.4 µM | 4.1 µM | 4.9 µM | Cc1c(C(=O)NCCc2ccc(N3CCCCC3)cc2)oc2ccc(Cl)cc12 | 4.83 | 79% | – | – | – | – | – | – | – | – | – | – | – | –
4.8 µM | 4.5 µM | 4.6 µM | 3.6 µM | CCc1c(C(=O)NCCc2ccc(N3CCCCC3)cc2)oc2ccc(Cl)cc12 | 5.71 | 82% | – | – | – | – | – | – | – | – | – | – | – | –
1.6 µM | 1.8 µM | 1.3 µM | 0.7 µM | CCc1c(C(=O)NCCc2ccc(N3CCOCC3)cc2)oc2ccc(Cl)cc12 | 8.1 | 91% | 34.29% | 16.83 | 24.53% | 31.49% | 23.08% | 8.92% | 9.64 | 2.29% | 43.96% | 15.98 | 5.77 | 34.46
1.01 µM | 1.21 µM | 1.41 µM | 0.9 µM | COc1cccc2c1C(=O)c1c(O)c3c(c(O)c1C2=O)C[C@@](O)(C(=O)CO)C[C@@H]3O[C@H]1C[C@H](N)[C@H](O)[C@H](C)O1 [DOXORUBICIN] | 7.66 | – | 22.17% | 13.13 | – | – | – | – | 10.07 | – | – | 17.4 | 5.1 | 33.42
5.4 µM | 4.9 µM | 5.6 µM | 4.4 µM | CCc1c(C(=O)NCCc2ccc(N3CCCC3)cc2)oc2ccc(Cl)cc12 | 5.17 | 89% | – | – | – | – | – | – | – | – | – | – | – | –
3.9 µM | 3.5 µM | 3.3 µM | 3.1 µM | Cc1c(C(=O)NCCc2ccc(N3CCOCC3)cc2)oc2ccc(Cl)cc12 | 5.9 | 84% | – | 11.26 | – | – | – | – | 5.23 | – | – | 13.58 | 2.56 | 19.7
